Active and inactive are the calls of the source.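 Rule for the calls: active = signal-lowering compounds whose fitted half-effect concentration is no more than twice the top tested dose; inconclusive = flat curve with 30 to 70% inhibition, or poor fit; inactive = the rest.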

A short description of the assay: quencher artefacts in RAD54 branch migration readout – biochemical, Cy5 label, cherry-picked samples, artefact control for RAD54 inhibitor project, dose response (AID 651651). Particulars: Cy5 DNA fluorescence quench counter-screen; series mostly up to 50 µM. An outline of the steps:
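Material: human RAD54 protein; quantity: 30 nM RAD54 in the enzyme mix; dosing: pinned compound dose series, 10 mM stock solutions; incubation: 60 min reaction at room temperature after substrate addition; measured by: fluorescence of the Cy5-labelled DNA substrate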
`COc1ccc(CN(C)C[C@@H]2Oc3ccc(NC(=O)Nc4ccc(F)cc4)cc3C(=O)N([C@@H](C)CO)C[C@H]2C)cc1`: the compound was classed as inactive.

Regarding `CC(C)NC(=O)Nc1ccc2c(c1)C(=O)N([C@H](C)CO)C[C@@H](C)[C@H](CN(C)S(=O)(=O)c1ccc(Cl)cc1)O2`, the call was inactive.

`C[C@@H]1CN([C@@H](C)CO)C(=O)c2cc(C3=CCCC3)cnc2O[C@@H]1CN(C)C(=O)Nc1ccc(F)cc1`: the compound was called inactive.

As to `COc1ccccc1CNC(=O)C[C@@H]1C[C@@H]2c3cc(NC(=O)CN(C)C)ccc3O[C@@H]2[C@@H](CO)O1`, the outcome was inactive.

Turning to `CN1CCN(C(=O)C[C@H]2C[C@@H]3c4cc(NC(=O)Cc5ccncc5)ccc4O[C@@H]3[C@@H](CO)O2)CC1`, the outcome was inactive.

Take `O=S(=O)(c1ccccc1)N1CCCCN2[C@H](CO)[C@H](c3ccc(C#CC4CCCC4)cc3)[C@@H]2C1`: the call was inactive.

As to `Cc1noc(C)c1NC(=O)Nc1ccc2c(c1)C(=O)N([C@H](C)CO)C[C@H](C)[C@H](CN(C)S(C)(=O)=O)OCCCC[C@H](C)O2`, the outcome was inactive.

On to `C[C@H]1CN([C@@H](C)CO)C(=O)c2cc(NS(=O)(=O)c3cccs3)ccc2O[C@@H]1CN(C)C(=O)Nc1cccc2ccccc12`, for which the call was inactive.

For `COc1ccc(-c2ccc3c(c2)O[C@H](CN(C)C(C)=O)[C@H](C)CN([C@@H](C)CO)S3(=O)=O)cc1`, the outcome was inactive.

For `Cc1ccc(S(=O)(=O)N(C)C[C@@H]2Oc3ccc(NC(=O)Nc4c(C)noc4C)cc3CC(=O)N([C@@H](C)CO)C[C@@H]2C)cc1`, the compound was classed as inactive.

As to `COc1ccc(CN(C)C[C@@H]2Oc3ccc(NC(=O)NC(C)C)cc3C(=O)N([C@H](C)CO)C[C@H]2C)cc1`, the compound was classed as inactive.

For `C[C@H]1CN([C@@H](C)CO)C(=O)Cc2cc(NC(=O)Nc3cccc4ccccc34)ccc2O[C@H]1CN(C)S(=O)(=O)c1ccc(F)cc1`, the compound was called inactive.

For the compound `COCC(=O)Nc1ccc2c(c1)[C@H]1C[C@@H](CC(=O)NCc3ccccc3F)O[C@H](CO)[C@H]1O2`, the result was inactive.

On to `Cc1ccc(S(=O)(=O)N(C)C[C@@H]2Oc3ccc(NC(=O)NC4CCCCC4)cc3CC(=O)N([C@H](C)CO)C[C@@H]2C)cc1`, for which the result was inactive.

Consider `Cc1noc(C)c1NC(=O)N(C)C[C@H]1Oc2c(NC(=O)Nc3ccc(C(F)(F)F)cc3)cccc2C(=O)N([C@@H](C)CO)C[C@H]1C`, for which the outcome was inactive.

For the compound `COc1cccc(S(=O)(=O)N2CCCCN3[C@@H](CO)[C@H](c4ccc(C#CCC(C)C)cc4)[C@@H]3C2)c1`, the outcome was inactive.

`COc1ccccc1CNC(=O)C[C@H]1C[C@@H]2c3cc(NC(=O)c4cccnc4)ccc3O[C@@H]2[C@H](CO)O1`: the call was inactive.

For `COc1ccc(S(=O)(=O)N(C)C[C@@H]2Oc3ccc(NC(=O)Nc4ccc5c(c4)OCO5)cc3C(=O)N([C@@H](C)CO)C[C@H]2C)cc1`, the result was inactive.

Source of the values: PubChem BioAssay AID651651 (Broad Institute, 2012).
